Source: ChEMBL document CHEMBL1145189, “Synthesis and evaluation of S-acyl-2-thioethyl esters of modified nucleoside 5'-monophosphates as inhibitors of hepatitis C virus RNA replication” (J Med Chem, 2005)
pEC50, pIC50: −log10 of the molar value.

Assays:
[1] = Inhibitory concentration against hepatitis C virus NS5B-mediated RNA synthesis in HBI10A cells; type: functional, cell-based; conditions: Homo sapiens
[2] = Effective concentration against hepatitis C virus RNA replication in a subgenomic bicistronic replicon in HBI10A cells; type: functional, cell-based; conditions: Homo sapiens
Method in brief: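 Stable Huh-7-derived HBI10A hepatoma line carrying a subgenomic bicistronic HCV replicon. Compound incubated with cells for 24 h. Relative replicon RNA then quantified by in situ ribonuclease protection assay.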

[3] = Cytotoxic concentration of compound in human HBI10A cells infected with hepatitis C virus in MTS assay; type: functional
Method in brief: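 MTS cytotoxicity run on samples parallel to the replicon assay, at the same time (24 h compound exposure). Cells plated at 2.0 × 10⁴/well and compound added next day at 2× in medium. Incubation at 37 °C, 5% CO₂. MTS reagent added for 1 h, then absorbance read at 490 nm.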

[4] = tested on: CHO; test: Effect of compound (10000 uM) on growth of CHO cells measured as population doublings from the beginning of the experiment as percent of controls after 20 hr of treatment (harvested at 20h of treatment); type: functional, Cricetulus griseus
Method in brief: (§1)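 Exponentially growing CHO (clone WBL) monolayers treated for 20 h without S-9. DMSO stock diluted 100-fold into medium, giving 1% v/v DMSO as vehicle control. Cultures harvested at 20, 30 or 42 h after dosing. Growth expressed as population doublings from start of experiment as a percentage of controls.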

[5] = tested on: CHO; test: Effect of compound (10000 uM) on growth of CHO cells measured as population doublings from the beginning of the experiment as percent of controls after 20 hr of treatment (harvested at 30h of treatment); type: functional, Cricetulus griseus; method in brief: as §1
[6] = tested on: CHO; test: Effect of compound (10000 uM) on growth of CHO cells measured as population doublings from the beginning of the experiment as percent of controls after 20 hr of treatment (harvested at 42h of treatment); type: functional, Cricetulus griseus; method in brief: as §1
[7] = tested on: CHO; test: Percent of CHO cells with chromosomal aberrations were determined at 10000 uM compound after 20 hr of treatment (harvested at 20h of treatment); type: functional, Cricetulus griseus
Method in brief: (§2)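 CHO (clone WBL) monolayers treated for 20 h without S-9, with DMSO stock diluted 100-fold into medium. Harvest at 20, 30 or 42 h after dosing; colcemid added 1–2 h before harvest for metaphase arrest. Cells fixed, and 200 cells scored per point for % aberrant cells. Points not scored where toxicity prevented it. Comparison against concurrent controls.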

[8] = tested on: CHO; test: Percent of CHO cells with chromosomal aberrations were determined at 10000 uM compound after 20 hr of treatment (harvested at 30h of treatment); type: functional, Cricetulus griseus; method in brief: as §2
[9] = tested on: CHO; test: Percent of CHO cells with chromosomal aberrations were determined at 10000 uM compound after 20 hr of treatment (harvested at 42h of treatment); type: functional, Cricetulus griseus; method in brief: as §2

| SMILES | pIC50 [1] | pEC50 [2] | CC50 [3] [µM] | further results |
| --- | --- | --- | --- | --- |
| Nc1ccn([C@@H]2O[C@H](CO)C[C@H]2O)c(=O)n1 | 5.92 | 4.60 | > 50 | – |
| Nc1nc(O)c2ccn([C@@H]3O[C@H](CO)C[C@H]3O)c2n1 | 7.10 | < 4.30 | – | – |
| CO[C@@H]1[C@H](O)[C@@H](CO)O[C@H]1n1ccc2c(O)nc(N)nc21 | 6.46 | < 4.30 | – | – |
| Nc1nc2c(ncn2[C@@H]2O[C@H](CO)C[C@H]2O)c(=O)[nH]1 | 6.22 | < 4.30 | – | – |
| Nc1ccn([C@H]2CC[C@@H](CO)O2)c(=O)n1 [ZALCITABINE] | – | – | – | Growth [4]: 65%; Growth [5]: 101%; Growth [6]: 105%; Aberrant cells [7]: 9.5%; Aberrant cells [8]: 8%; Aberrant cells [9]: 3% |
| CO[C@@H]1[C@H](O)[C@@H](COP(=O)(OCCSC(=O)C(C)(C)C)OCCSC(=O)C(C)(C)C)O[C@H]1n1ccc2c(O)nc(N)nc21 | – | < 4.30 | > 100 | – |
